Where a SMILES comes first, the peptide text is derived from it. [ ]: non-standard residue; d: D form. d2Nal = N[C@H](Cc1ccc2ccccc2c1)C(=O)O; Nle = CCCC[C@H](N)C(=O)O
What was measured:
Melanocortin receptor 5 [1] = molecular target: T1, Melanocortin receptor 5 (Homo sapiens, UniProt P33032); format: cell-based, HEK293
[2] = molecular target: T2, Melanocyte-stimulating hormone receptor (Homo sapiens, UniProt Q01726); assay: Effective concentration for intracellular cAMP accumulation in human melanocortin 1 receptor expressing HEK 293 cells; (N = 4); format: functional, cell-based, HEK293
Method in brief: (§1)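 HEK293 cells transfected with human MCRs, grown in MEM with 10% FBS, seeded 48 h before at 100 000 cells/well. Stopped with ice-cold Tris/EDTA, boiled 15 min, centrifuged; cAMP in supernatant measured by competitive binding kit. EC50 and maximal response by nonlinear least-squares fit.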
Target sequence in this assay (Q01726 whole entry): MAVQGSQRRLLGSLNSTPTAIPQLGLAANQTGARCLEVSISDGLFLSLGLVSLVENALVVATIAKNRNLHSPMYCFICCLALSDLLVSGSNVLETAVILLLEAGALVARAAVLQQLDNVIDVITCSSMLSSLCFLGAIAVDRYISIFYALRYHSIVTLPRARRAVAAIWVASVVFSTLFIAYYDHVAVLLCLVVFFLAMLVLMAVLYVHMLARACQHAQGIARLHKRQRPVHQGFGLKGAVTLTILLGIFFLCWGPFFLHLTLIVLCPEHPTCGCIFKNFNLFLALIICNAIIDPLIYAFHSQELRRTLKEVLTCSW

Melanocortin receptor 4 [3] = molecular target: T3, Melanocortin receptor 4 (Homo sapiens, UniProt P32245); format: cell-based, HEK293
Melanocortin receptor 5 [4] = molecular target: T1, Melanocortin receptor 5; assay: Effective concentration for intracellular cAMP accumulation in human melanocortin 5 receptor expressing HEK 293 cells; (N = 4); format: functional, cell-based, HEK293; method in brief: as §1
Melanocortin receptor 3 [5] = molecular target: T4, Melanocortin receptor 3 (Homo sapiens, UniProt P41968); format: cell-based, HEK293
Melanocortin receptor 3 [6] = molecular target: T4, Melanocortin receptor 3; assay: Effective concentration for intracellular cAMP accumulation in human melanocortin 3 receptor expressing HEK 293 cells; (N = 4); format: functional, cell-based, HEK293; method in brief: as §1
Melanocortin receptor 4 [7] = molecular target: T3, Melanocortin receptor 4; assay: Effective concentration for intracellular cAMP accumulation in human melanocortin 4 receptor expressing HEK 293 cells; (N = 4); format: functional, cell-based, HEK293
[8] = molecular target: T2, Melanocyte-stimulating hormone receptor; format: cell-based, HEK293
Target sequence in this assay (Q01726 whole entry): as above

Melanocortin receptor 4 [9] = molecular target: T3, Melanocortin receptor 4; conditions: HEK293
Melanocortin receptor 5 [10] = molecular target: T1, Melanocortin receptor 5; assay: Effective concentration for intracellular cAMP accumulation in human melanocortin 5 receptor expressing HEK 293 cells; (N = 4), No activity; format: functional, cell-based; conditions: hek293
Method in brief: as §1, with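 “cells/well. Preincubated 1 min at 37 °C in EBSS with IBMX, then exposed 3 min at 37 °C to peptide (10^-10 to 10^-5 M).” for “cells/well.”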

Melanocortin receptor 3 [11] = molecular target: T4, Melanocortin receptor 3; assay: Maximal effect on human melanocortin 3 receptor expressing HEK 293 cells; format: functional, cell-based; conditions: HEK293; method in brief: as §1
[12] = molecular target: T2, Melanocyte-stimulating hormone receptor; assay: Maximal effect on human melanocortin 1 receptor expressing HEK 293 cells; format: functional, cell-based; conditions: HEK293; method in brief: as §1
Target sequence in this assay (Q01726 whole entry, looked up): as the sequence (Q01726 whole entry) above

Melanocortin receptor 5 [13] = molecular target: T1, Melanocortin receptor 5; assay: Maximal effect on human melanocortin 5 receptor expressing HEK 293 cells; format: functional, cell-based; conditions: HEK293; method in brief: as §1

T4 sequence (P41968 whole entry): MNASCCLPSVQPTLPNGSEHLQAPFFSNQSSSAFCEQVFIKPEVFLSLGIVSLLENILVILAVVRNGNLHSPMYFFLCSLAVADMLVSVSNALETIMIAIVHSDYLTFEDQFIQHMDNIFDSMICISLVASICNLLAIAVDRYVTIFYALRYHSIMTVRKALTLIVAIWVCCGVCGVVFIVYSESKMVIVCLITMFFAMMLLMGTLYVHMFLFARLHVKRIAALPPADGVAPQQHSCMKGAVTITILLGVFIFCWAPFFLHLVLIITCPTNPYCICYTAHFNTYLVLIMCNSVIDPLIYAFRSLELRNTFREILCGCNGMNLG
T1 sequence (P33032 whole entry): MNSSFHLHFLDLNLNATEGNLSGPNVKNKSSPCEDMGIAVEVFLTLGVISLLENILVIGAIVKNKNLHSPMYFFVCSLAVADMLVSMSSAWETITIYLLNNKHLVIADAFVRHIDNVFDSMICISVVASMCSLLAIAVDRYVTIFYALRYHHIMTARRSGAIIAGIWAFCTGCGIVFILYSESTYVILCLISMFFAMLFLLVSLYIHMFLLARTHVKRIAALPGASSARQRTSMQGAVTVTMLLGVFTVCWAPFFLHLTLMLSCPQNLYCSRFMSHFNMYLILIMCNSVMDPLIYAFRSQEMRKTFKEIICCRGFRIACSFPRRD
T3 sequence (P32245 whole entry): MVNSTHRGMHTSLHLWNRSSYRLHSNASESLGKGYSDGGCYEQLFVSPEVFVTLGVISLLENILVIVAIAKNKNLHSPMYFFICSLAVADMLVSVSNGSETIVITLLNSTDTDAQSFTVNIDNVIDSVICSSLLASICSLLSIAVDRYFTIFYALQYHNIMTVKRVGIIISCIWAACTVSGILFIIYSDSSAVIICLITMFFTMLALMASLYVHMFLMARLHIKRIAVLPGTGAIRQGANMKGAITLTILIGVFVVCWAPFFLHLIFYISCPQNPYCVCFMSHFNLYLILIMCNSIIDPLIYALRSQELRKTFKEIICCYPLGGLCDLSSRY

`CCCC[C@H](NC(=O)[C@@H](NC(=O)[C@@H](N)Cc1ccc(O)cc1)C(C)C)C(=O)NCC(=O)N[C@@H](Cc1cnc[nH]1)C(=O)N[C@H](Cc1ccc2ccccc2c1)C(=O)N[C@@H](CCCNC(=N)N)C(=O)N[C@H](Cc1ccccc1)C(=O)N[C@@H](CC(=O)O)C(=O)N[C@@H](CCCNC(=N)N)C(=O)N[C@@H](Cc1ccccc1)C(=O)NCC(N)=O` (H-YV[Nle]GH[d2Nal]R[dF]DRFG-NH2) showed an IC50 (Melanocortin receptor 5 [1]) of 3.3 nM, an EC50 [2] of 1.5 nM and an IC50 (Melanocortin receptor 4 [3]) of 20 nM. For the same compound, the EC50 (Melanocortin receptor 5 [4]) was 490 nM, the IC50 (Melanocortin receptor 3 [5]) was 6 nM and the EC50 (Melanocortin receptor 3 [6]) was 951 nM. For the same compound, the EC50 (Melanocortin receptor 4 [7]) was 2700 nM and the IC50 [8] was 0.16 nM.
Compound `CCCC[C@H](NC(=O)[C@@H](NC(=O)[C@@H](N)Cc1ccc(O)cc1)C(C)C)C(=O)NCC(=O)N[C@H](Cc1ccc2ccccc2c1)C(=O)N[C@@H](Cc1ccccc1)C(=O)N[C@@H](CCCN=C(N)N)C(=O)N[C@@H](Cc1c[nH]c2ccccc12)C(=O)N[C@@H](CC(=O)O)C(=O)N[C@@H](CCCN=C(N)N)C(=O)N[C@@H](Cc1ccccc1)C(=O)NCC(N)=O` has an IC50 (Melanocortin receptor 5 [1]; hek293) of 1000 nM, an IC50 (Melanocortin receptor 4 [3]; hek293) of 1990 nM and an EC50 (Melanocortin receptor 5 [4]; hek293) of 870 nM. The IC50 (Melanocortin receptor 3 [5]; hek293) was 3000 nM, the EC50 (Melanocortin receptor 3 [6]; hek293) was over 10000 nM and the EC50 (Melanocortin receptor 4 [7]; hek293) was over 10000 nM.
With `CCCC[C@H](NC(=O)[C@@H](NC(=O)[C@@H](N)Cc1ccc(O)cc1)C(C)C)C(=O)NCC(=O)N[C@@H](Cc1c[nH]cn1)C(=O)N[C@@H](Cc1ccccc1)C(=O)N[C@@H](CCCN=C(N)N)C(=O)N[C@@H](Cc1c[nH]c2ccccc12)C(=O)N[C@@H](CC(=O)O)C(=O)N[C@@H](CCCN=C(N)N)C(=O)N[C@@H](Cc1ccccc1)C(=O)NCC(=O)O` the Maximal effect (Melanocortin receptor 4 [9]) was 100%.
`CCCC[C@H](NC(=O)[C@@H](NC(=O)[C@@H](N)Cc1ccc(O)cc1)C(C)C)C(=O)NCC(=O)N1CCC[C@H]1C(=O)N[C@H](Cc1ccc2ccccc2c1)C(=O)N[C@@H](CCCN=C(N)N)C(=O)N[C@H](Cc1ccc2ccccc2c1)C(=O)N[C@@H](CC(=O)O)C(=O)N[C@@H](CCCN=C(N)N)C(=O)N[C@@H](Cc1ccccc1)C(=O)NCC(N)=O` was tested, and the IC50 (Melanocortin receptor 5 [1]) was 2 nM, the EC50 [2] was 2 nM and the IC50 (Melanocortin receptor 4 [3]) was 4 nM. The EC50 (Melanocortin receptor 5 [10]) was “Not Active”, the IC50 (Melanocortin receptor 3 [5]) was 3 nM and the EC50 (Melanocortin receptor 3 [6]) was 11 nM. The EC50 (Melanocortin receptor 4 [7]) was 3.3 nM and the IC50 [8] was 2 nM.
Work on `CCCC[C@H](NC(=O)[C@@H](NC(=O)[C@@H](N)Cc1ccc(O)cc1)C(C)C)C(=O)NCC(=O)N1CCC[C@H]1C(=O)N[C@@H](Cc1ccccc1)C(=O)N[C@@H](CCCN=C(N)N)C(=O)N[C@H](Cc1ccc2ccccc2c1)C(=O)N[C@@H](CC(=O)O)C(=O)N[C@@H](CCCN=C(N)N)C(=O)N[C@@H](Cc1ccccc1)C(=O)NCC(=O)O` yielded a Maximal effect (Melanocortin receptor 3 [11]) of 28%, a Maximal effect [12] of 120% and a Maximal effect (Melanocortin receptor 5 [13]) of 46%. For the same compound, the Maximal effect (Melanocortin receptor 4 [9]) was 14%.
Work on `CCCC[C@H](NC(=O)[C@@H](NC(=O)[C@@H](N)Cc1ccc(O)cc1)C(C)C)C(=O)NCC(=O)N[C@@H](Cc1c[nH]cn1)C(=O)N[C@@H](Cc1ccccc1)C(=O)N[C@@H](CCCN=C(N)N)C(=O)N[C@@H](Cc1c[nH]c2ccccc12)C(=O)N[C@@H](CC(=O)O)C(=O)N[C@@H](CCCN=C(N)N)C(=O)N[C@@H](Cc1ccccc1)C(=O)NCC(N)=O` yielded an IC50 (Melanocortin receptor 4 [3]) of 64 nM.
For `CCCC[C@H](NC(=O)[C@@H](NC(=O)[C@@H](N)Cc1ccc(O)cc1)C(C)C)C(=O)NCC(=O)N[C@@H](Cc1c[nH]cn1)C(=O)N[C@H](Cc1ccccc1)C(=O)N[C@@H](CCCN=C(N)N)C(=O)N[C@H](Cc1c[nH]c2ccccc12)C(=O)N[C@@H](CC(=O)O)C(=O)N[C@@H](CCCN=C(N)N)C(=O)N[C@@H](Cc1ccccc1)C(=O)NCC(N)=O`, the IC50 (Melanocortin receptor 4 [3]) was 17 nM and the EC50 (Melanocortin receptor 4 [7]) was 29 nM.
`CCCC[C@H](NC(=O)[C@@H](NC(=O)[C@@H](N)Cc1ccc(O)cc1)C(C)C)C(=O)NCC(=O)N1CCC[C@H]1C(=O)N[C@@H](Cc1ccccc1)C(=O)N[C@@H](CCCN=C(N)N)C(=O)N[C@H](Cc1ccc2ccccc2c1)C(=O)N[C@@H](CC(=O)O)C(=O)N[C@@H](CCCN=C(N)N)C(=O)N[C@@H](Cc1ccccc1)C(=O)NCC(N)=O` gave an IC50 (Melanocortin receptor 5 [1]) of 650 nM, an EC50 (Melanocortin receptor 5 [4]) of 250 nM and an IC50 (Melanocortin receptor 3 [5]) of 32 nM. For the same compound, the EC50 (Melanocortin receptor 3 [6]) was 13 nM.
`CCCC[C@H](NC(=O)[C@@H](NC(=O)[C@@H](N)Cc1ccc(O)cc1)C(C)C)C(=O)NCC(=O)N[C@@H](Cc1c[nH]cn1)C(=O)N[C@H](Cc1ccccc1)C(=O)N[C@@H](CCCN=C(N)N)C(=O)N[C@H](Cc1ccc2ccccc2c1)C(=O)N[C@@H](CC(=O)O)C(=O)N[C@@H](CCCN=C(N)N)C(=O)N[C@@H](Cc1ccccc1)C(=O)NCC(N)=O` gave an IC50 (Melanocortin receptor 5 [1]) of 5 nM, an EC50 [2] of 2 nM and an IC50 (Melanocortin receptor 4 [3]) of 6 nM. For the same compound, the EC50 (Melanocortin receptor 5 [4]) was 200 nM, the IC50 (Melanocortin receptor 3 [5]) was 6 nM and the EC50 (Melanocortin receptor 4 [7]) was 36 nM. The IC50 [8] was 0.7 nM.

Reference: ChEMBL document CHEMBL1144443, “Novel 3D pharmacophore of alpha-MSH/gamma-MSH hybrids leads to selective human MC1R and MC3R analogues” (J Med Chem, 2005)
